From ChEMBL document CHEMBL1158680, “Chemical constituents and biological activities of the fruit of Zanthoxylum integrifoliolum” (1999)
The source made the active and inactive calls. The calls are words filed in the database; no cut-off is given here.

Tests used:
Aorta [1] = assay: Vasorelaxation activity in rat aorta assessed as inhibition of K+-induced contraction at 1 ug/ml preincubated for 15 mins relative to control; assay type: functional; design: scale not given: the % may be the effect or the level left
Summary of the method: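 Rat aorta preincubated with sample or DMSO (0.1%, control) at 37 °C for 15 min. Contraction then induced by high potassium (K+, 80 mM). Response expressed as percentage of control contraction, given as means ± S.E.M. (n = 3).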

Aorta [2] = assay: Vasorelaxation activity in rat aorta assessed as inhibition of norepinephrine-induced phasic contraction at 100 ug/ml preincubated for 15 mins relative to control; assay type: functional; design: scale not given: the % may be the effect or the level left
Summary of the method: (§1)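 Rat aorta was preincubated with test sample or 0.1% DMSO vehicle at 37 °C for 15 min. Contraction was then evoked with high K+ (80 mM) or norepinephrine (3 μM). Response is expressed as percent of control contraction, mean ± SEM, n = 3.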

[3] = (§2) Antiplatelet activity against rabbit platelets assessed as inhibition of collagen-induced platelet aggregation at 100 ug/ml preincubated for 3 mins by turbidimetric method; assay type: functional, Oryctolagus cuniculus; design: scale not given: the % may be the effect or the level left
Summary of the method: (§3)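 Washed rabbit platelets were preincubated with test sample or 0.5% DMSO vehicle for 3 min at 37 °C. Inducers were thrombin 0.1 U/mL, arachidonic acid 100 μM, collagen 10 μg/mL or PAF 2 nM. Turbidimetric read-out took platelet suspension absorbance as 0% and platelet-free Tyrode's as 100% aggregation, measured at 6 min. Results are mean ± SEM with n per entry.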

[4] = Antiplatelet activity against rabbit platelets assessed as inhibition of PAF-induced platelet aggregation at 100 ug/ml preincubated for 3 mins by turbidimetric method; assay type: functional, Oryctolagus cuniculus; design: scale not given: the % may be the effect or the level left; summary of the method: as §3
Aorta [5] = assay: Vasorelaxation activity in rat aorta assessed as inhibition of norepinephrine-induced tonic contraction at 100 ug/ml preincubated for 15 mins relative to control; assay type: functional; design: scale not given: the % may be the effect or the level left; summary of the method: as §1
[6] = (§4) Antiplatelet activity against rabbit platelets assessed as inhibition of arachidonic acid-induced platelet aggregation at 100 ug/ml preincubated for 3 mins by turbidimetric method; assay type: functional, Oryctolagus cuniculus; design: scale not given: the % may be the effect or the level left; summary of the method: as §3
Aorta [7] = assay: Vasorelaxation activity in rat aorta assessed as inhibition of K+-induced contraction at 100 ug/ml preincubated for 15 mins relative to control; assay type: functional; design: scale not given: the % may be the effect or the level left; summary of the method: as §1
[8] = Antiplatelet activity against rabbit platelets assessed as inhibition of thrombin-induced platelet aggregation at 100 ug/ml preincubated for 3 mins by turbidimetric method; assay type: functional, Oryctolagus cuniculus; design: scale not given: the % may be the effect or the level left; summary of the method: as §3
[9] = Antiplatelet activity against rabbit platelets assessed as inhibition of thrombin-induced platelet aggregation at 20 ug/ml preincubated for 3 mins by turbidimetric method; assay type: functional, Oryctolagus cuniculus; design: scale not given: the % may be the effect or the level left; summary of the method: as §3
Aorta [10] = assay: Vasorelaxation activity in rat aorta assessed as inhibition of norepinephrine-induced phasic contraction at 50 ug/ml preincubated for 15 mins relative to control; assay type: functional; design: scale not given: the % may be the effect or the level left; summary of the method: as §1
[11] = (§5) Antiplatelet activity against rabbit platelets assessed as inhibition of collagen-induced platelet aggregation at 50 ug/ml preincubated for 3 mins by turbidimetric method; assay type: functional, Oryctolagus cuniculus; design: scale not given: the % may be the effect or the level left; summary of the method: as §3
[12] = Antiplatelet activity against rabbit platelets assessed as inhibition of collagen-induced platelet aggregation at 20 ug/ml preincubated for 3 mins by turbidimetric method; assay type: functional, Oryctolagus cuniculus; design: scale not given: the % may be the effect or the level left; summary of the method: as §3
[13] = Antiplatelet activity against rabbit platelets assessed as inhibition of thrombin-induced platelet aggregation at 50 ug/ml preincubated for 3 mins by turbidimetric method; assay type: functional, Oryctolagus cuniculus; design: scale not given: the % may be the effect or the level left; summary of the method: as §3
[14] = (§6) Antiplatelet activity against rabbit platelets assessed as inhibition of arachidonic acid-induced platelet aggregation at 50 ug/ml preincubated for 3 mins by turbidimetric method; assay type: functional, Oryctolagus cuniculus; design: scale not given: the % may be the effect or the level left; summary of the method: as §3
[15] = Antiplatelet activity against rabbit platelets assessed as inhibition of arachidonic acid-induced platelet aggregation at 20 ug/ml preincubated for 3 mins by turbidimetric method; assay type: functional, Oryctolagus cuniculus; design: scale not given: the % may be the effect or the level left; summary of the method: as §3
[16] = Antiplatelet activity against rabbit platelets assessed as inhibition of PAF-induced platelet aggregation at 50 ug/ml preincubated for 3 mins by turbidimetric method; assay type: functional, Oryctolagus cuniculus; design: scale not given: the % may be the effect or the level left; summary of the method: as §3
Aorta [17] = assay: Vasorelaxation activity in rat aorta assessed as inhibition of norepinephrine-induced tonic contraction at 50 ug/ml preincubated for 15 mins relative to control; assay type: functional; design: scale not given: the % may be the effect or the level left; summary of the method: as §1
[18] = Antiplatelet activity against rabbit platelets assessed as inhibition of PAF-induced platelet aggregation at 20 ug/ml preincubated for 3 mins by turbidimetric method; assay type: functional, Oryctolagus cuniculus; design: scale not given: the % may be the effect or the level left; summary of the method: as §3
Aorta [19] = assay: Vasorelaxation activity in rat aorta assessed as inhibition of norepinephrine-induced tonic contraction at 15 ug/ml preincubated for 15 mins relative to control; assay type: functional; design: scale not given: the % may be the effect or the level left; summary of the method: as §1
Aorta [20] = assay: Vasorelaxation activity in rat aorta assessed as inhibition of K+-induced contraction at 5 ug/ml preincubated for 15 mins relative to control; assay type: functional; design: scale not given: the % may be the effect or the level left; summary of the method: as §1
Aorta [21] = assay: Vasorelaxation activity in rat aorta assessed as inhibition of norepinephrine-induced phasic contraction at 15 ug/ml preincubated for 15 mins relative to control; assay type: functional; design: scale not given: the % may be the effect or the level left; summary of the method: as §1
Aorta [22] = assay: Vasorelaxation activity in rat aorta assessed as inhibition of K+-induced contraction at 50 ug/ml preincubated for 15 mins relative to control; assay type: functional; design: scale not given: the % may be the effect or the level left; summary of the method: as §1
Aorta [23] = assay: Vasorelaxation activity in rat aorta assessed as inhibition of K+-induced contraction at 15 ug/ml preincubated for 15 mins relative to control; assay type: functional; design: scale not given: the % may be the effect or the level left; summary of the method: as §1
[24] = Antiplatelet activity against rabbit platelets assessed as inhibition of arachidonic acid-induced platelet aggregation at 10 ug/ml preincubated for 3 mins by turbidimetric method; assay type: functional, Oryctolagus cuniculus; design: scale not given: the % may be the effect or the level left; summary of the method: as §3
[25] = Antiplatelet activity against rabbit platelets assessed as inhibition of arachidonic acid-induced platelet aggregation at 5 ug/ml preincubated for 3 mins by turbidimetric method; assay type: functional, Oryctolagus cuniculus; design: scale not given: the % may be the effect or the level left
Summary of the method: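 Washed rabbit platelet suspension preincubated with DMSO (0.5%, control) or sample at 37 °C for 3 min. Arachidonic acid (100 μM) then added. Turbidimetric read-out with platelet suspension as 0% and platelet-free Tyrode's solution as 100% aggregation. Percent aggregation read at 6 min. Means ± S.E.M. (n).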

[26] = Antiplatelet activity against rabbit platelets assessed as inhibition of PAF-induced platelet aggregation at 10 ug/ml preincubated for 3 mins by turbidimetric method; assay type: functional, Oryctolagus cuniculus; design: scale not given: the % may be the effect or the level left; summary of the method: as §3
Platelet [27] = assay: as §2; assay type: functional; details: Oryctolagus cuniculus; summary of the method: as §3
Platelet [28] = assay: as §5; assay type: functional; details: Oryctolagus cuniculus; summary of the method: as §3
Aorta [29] = assay: Vasorelaxation activity in rat aorta assessed as inhibition of norepinephrine-induced phasic contraction at 30 ug/ml preincubated for 15 mins relative to control; assay type: functional; design: scale not given: the % may be the effect or the level left; summary of the method: as §1
Aorta [30] = assay: Vasorelaxation activity in rat aorta assessed as inhibition of norepinephrine-induced tonic contraction at 30 ug/ml preincubated for 15 mins relative to control; assay type: functional; design: scale not given: the % may be the effect or the level left; summary of the method: as §1
Aorta [31] = assay: Vasorelaxation activity in rat aorta assessed as inhibition of K+-induced contraction at 30 ug/ml preincubated for 15 mins relative to control; assay type: functional; design: scale not given: the % may be the effect or the level left; summary of the method: as §1
Platelet [32] = assay: as §6; assay type: functional; details: Oryctolagus cuniculus; summary of the method: as §3
Platelet [33] = assay: as §4; assay type: functional; details: Oryctolagus cuniculus; summary of the method: as §3

Row | Structure (SMILES) | Activity [3] [%] | Activity [4] [%] | Activity [6] [%] | Activity [8] [%] | Activity (Aorta [10]) [%] | Activity [14] [%] | Activity [15] [%] | Activity (Aorta [17]) [%] | Activity (Aorta [22]) [%] | Activity [24] [%] | also measured
1 | COC(=O)C1=C(C)NC(C)=C(C(=O)OC)C1c1ccccc1[N+](=O)[O-] [NIFEDIPINE] | – | – | – | – | – | – | – | – | – | – | Activity (Aorta [1]): 0%
2 | COc1ccc(-c2oc3c(OC)c(OC)cc(O)c3c(=O)c2O)cc1 [TAMBULIN] | 64.9 | 78.6 | 73.3 | 81.1 | – | – | – | – | – | – | Activity (Aorta [2]): 100.2%; Activity (Aorta [5]): 98.6%; Activity (Aorta [7]): 104.7%
3 | CCCCCCC(=O)CC/C=C/C=C/C(=O)NCC(C)C [LANYUAMIDE I] | 0 | 0 | 0 | 8.9 | 77.1 | 0 | 15.6 | 45.5 | 28.6 | – | Activity [9]: 80.4%; Activity [11]: 0%; Activity [12]: 2.7%; Activity [13]: 75.7%; Activity [16]: 20%; Activity [18]: 76%; Activity (Aorta [19]): 77.1%; Activity (Aorta [20]): 82%; Activity (Aorta [21]): 100%; Activity (Aorta [23]): 47.6%
4 | CC(=O)[C@H]1CC[C@H]2[C@@H]3CC=C4C[C@@H](O)CC[C@]4(C)[C@H]3CC[C@]12C [PREGNENOLONE] | 84.7 | 77 | 86.5 | 91.8 | 114.1 | – | – | 102.6 | 93.6 | – | –
5 | CC(=O)Oc1ccccc1C(=O)O [ASPIRIN] | – | – | – | – | – | 0 | 42.7 | – | – | 90.2 | Activity [11]: 87.1%; Activity [13]: 92.1%; Activity [16]: 90.1%
6 | COc1ccc(-c2oc3c(OC)c(OC)cc(OC(C)=O)c3c(=O)c2OC(C)=O)cc1 | 5.1 | 0 | 0 | 88.5 | 74.6 | – | 0 | 58.7 | 25.3 | 29 | Activity [25]: 51.1%; Activity [16]: 46.7%; Activity [26]: 78%; Activity [18]: 71.2%; Activity (Aorta [19]): 86.3%; Activity (Aorta [20]): 84.8%; Activity (Aorta [21]): 94.6%; Activity (Aorta [23]): 57.1%
7 | CCCCCCCCCCCC(C)=O [2-TRIDECANONE] | – | – | – | – | – | – | 63.5 | – | – | – | Activity (Platelet [27]): inactive; Activity (Platelet [28]): inactive
8 | O=c1ccc2nccc3c4ccccc4n1c23 [CANTHIN-6-ONE] | 7.9 | 36.4 | 4.2 | 85.3 | – | 57.3 | – | – | – | – | –
9 | CC/C=C/C/C=C\CC/C=C/C=C/C(=O)NCC(C)(C)O | 0 | 38.4 | 0 | 89.2 | – | 0 | 4 | – | – | 27.8 | Activity [25]: 46.2%
10 | COc1cc2ccc(=O)oc2cc1O [SCOPOLETIN] | 80.9 | 78.2 | 80.5 | 89.8 | 91.9 | – | – | 81.6 | 88.4 | – | –
11 | COc1ccc2c(c1OC)CN1CCc3cc4c(cc3[C@@H]1C2)OCO4 [CANADINE] | 76.4 | 54.7 | 45.8 | 91.2 | 11.2 | – | – | 25.6 | 13.6 | – | Activity (Aorta [19]): 70%; Activity (Aorta [20]): 82.8%; Activity (Aorta [21]): 79.1%; Activity (Aorta [23]): 49.8%
12 | CC/C=C\C/C=C\CC/C=C/C=C/C(=O)NCC(C)(C)O | 0 | 38.4 | 0 | 89.2 | – | 0 | 4 | – | – | 27.8 | Activity [25]: 46.2%
13 | CCCCCCCCC/C=C/C=C/C(=O)NCC(C)(C)O [TETRAHYDROBUNGEANOOL] | 0 | 6.7 | 0 | 74 | – | 58.3 | – | – | – | – | Activity [16]: 82.7%
14 | COc1ccc(-c2oc3c(OC)c(O)cc(O)c3c(=O)c2O)cc1 [PRUDOMESTIN] | 58.1 | 73.3 | 0 | 87.5 | – | – | 0 | – | – | 64.5 | Activity (Aorta [2]): 20%; Activity (Aorta [29]): 100.6%; Activity (Aorta [30]): 97.8%; Activity (Aorta [31]): 83.4%; Activity (Aorta [5]): 46.7%; Activity (Aorta [7]): 36.7%
15 | c1cc2c(cc1[C@H]1OC[C@H]3[C@@H]1CO[C@@H]3c1ccc3c(c1)OCO3)OCO2 [SESAMIN] | – | – | – | – | – | – | 82.3 | – | – | – | Activity (Platelet [27]): inactive; Activity [9]: 87.8%; Activity (Platelet [28]): inactive; Activity [12]: 83.2%; Activity (Platelet [32]): inactive; Activity (Platelet [33]): inactive; Activity [18]: 83.7%
